In PubChem BioAssay AID540295 (The Scripps Research Institute Molecular Screening Center, 2011):
Screen size: about 360,000 compounds; about 1,700 (0.47%) were called active.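 Rule for the calls: active = inhibition above its plate's cutoff, the mean of tested wells on that plate plus 3 SD (cut at about 29% in these data); inactive = the rest.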 Shown is part of a subset that was picked to be rich in actives.

molecular target: Melanocortin receptor 4 (Homo sapiens) (UniProt P32245); experiment: blockers of MC4R Gs-cAMP response – cell-based, TR-FRET, antagonist arm of biased-ligand search, primary screen (AID 540295); conditions: MC4R-expressing cells, MTII-stimulated cAMP, LANCE TR-FRET; at 6.5 µM; hits give high values;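 note: 0% = Melanotan II alone and 100% = Melanotan II plus saturating MCL0020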
Procedure, shortened: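 Assay system: human MC4R-expressing U2OS cells; reagent: Melanotan II stimulation of cells; dosing: 6.5 µM single dose; timing: compound 30 min, challenge 1 h, detection 1 h; signal: TR-FRET cAMP assay; replicates: one well per compound, no replicates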

Chain of Melanocortin receptor 4 (Homo sapiens) (P32245 whole entry, looked up): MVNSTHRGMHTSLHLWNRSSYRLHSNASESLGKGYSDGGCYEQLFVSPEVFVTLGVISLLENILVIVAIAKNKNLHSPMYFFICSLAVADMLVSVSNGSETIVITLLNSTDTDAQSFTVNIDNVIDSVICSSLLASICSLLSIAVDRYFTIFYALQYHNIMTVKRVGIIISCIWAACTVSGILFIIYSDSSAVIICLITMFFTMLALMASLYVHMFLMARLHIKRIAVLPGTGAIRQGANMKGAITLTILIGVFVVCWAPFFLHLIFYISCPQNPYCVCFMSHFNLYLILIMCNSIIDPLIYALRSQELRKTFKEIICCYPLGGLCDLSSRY

inhibition, inactive:
Cc1nc(N2CCN(c3ccccn3)CC2)c2c(C)c(C(=O)Nc3ccc(F)c(Cl)c3)sc2n1 5.05%
Cc1ccc(Nc2cc(C)nc3c(C)ccc([N+](=O)[O-])c23)cc1 -5.69%
CC(=O)N(Cc1cccs1)C1CCOC(C)(C)C1 (stereo not drawn) -3.32%
CCOc1ccc(N(C(=O)c2snc(C(N)=O)c2N)C(C(=O)NCC2CCCO2)c2c[nH]c3ccccc23)cc1 (stereo not drawn) 12.3%
O=C(OCc1ccc([N+](=O)[O-])cc1)C1CC(=O)N(Cc2ccccc2Cl)C1 (stereo not drawn) 7.18%
CC1(C)Cc2ccccc2/C(=C/C(=O)c2ccccc2)N1 -4.86%
Cc1ccc(C)c(OCCC(=O)OCC(=O)c2ccc3c(c2)NC(=O)CO3)c1 2.21%
CC/C(Cc1ccccc1)=N/NC(=O)CCn1nnc2ccccc21 9.16%
COc1ccc(-n2nc(C(=O)NCC(=O)N3CCN(c4ccccc4OC)CC3)c3ccccc3c2=O)c(OC)c1 1.93%
CCCOc1ccc(F)cc1-c1cc(C(=O)Nc2ccc(F)c(Cl)c2)[nH]n1 3.21%
CC1(C)CC(N2CCN(C(c3ccccc3)c3ccccc3)CC2)=CC(=[N+]2CCCCC2)C1 5.45%
NC(=O)c1ccc(NC(=O)COC(=O)c2c3c(nc4ccccc24)/C(=C\c2ccc4c(c2)OCO4)CCC3)cc1 -10%
COc1cccc(OCC(=O)NCCS(=O)(=O)N2CCN(c3ccccc3)CC2)c1 1.47%
c1ccc(-n2cccc2)c(N2CCCCC2)c1 4.15%
Cc1cc(C)cc(NC(=S)NCCc2c[nH]c3ccccc23)c1 7.21%
CNC(=O)C1CN(C(=O)c2cccc(S(=O)(=O)N3CCc4ccccc43)c2)c2ccccc2O1 (stereo not drawn) 5.06%
O=C1c2ccccc2S(=O)(=O)c2cc(N3CCN(c4ccccn4)CC3)ccc21 11.1%
CN(C)/C=C(/C(=O)c1ccc(F)cc1)S(=O)(=O)c1ccc(F)cc1 -0.11%
CC(C)c1ccc(NC(=O)CCN2C(=O)c3ccc([N+](=O)[O-])cc3C2=O)cc1 7.45%
CC(=O)NC12CC3CC(C1)CC(C(=O)N1CCN(C(=O)c4ccco4)CC1)(C3)C2 -0.56%
O=C(CN1CCc2ccccc21)NC(c1ccccc1)c1ccccc1 1.1%
S=c1[nH]nc(-c2ccco2)n1/N=C/c1ccc(Br)s1 -2.7%
Cc1ccc(NC(=O)C(C)OC(=O)C2CC3CCCC(C2)C3=O)cc1S(=O)(=O)N1CCOCC1 (stereo not drawn) -1.35%
CCOC(=O)c1c(C(C#N)C#N)cc(C)nc1C 1.49%
COc1ccc2oc(=O)cc(CN3CCOCC3)c2c1 5.75%
O=C1CCC(=O)N(c2ccccc2)N1 22.5%
COC(=O)c1ccc(CSc2ccc(S(=O)(=O)N3CCCCC3)cn2)cc1 0.99%
CCCCCOC(=O)C1=C(C)Nc2nnnn2C1c1ccc(OC)c(OC)c1OC (stereo not drawn) 12.4%
O=S(=O)(NCC1CCCO1)c1cnc(Cl)c(Cl)c1 (stereo not drawn) 24.7%
COc1ccc(NC2CCCN(C(=O)c3ccccc3-c3ncc[nH]3)C2)cc1 (stereo not drawn) 4.61%
Cc1nnc(N/N=C/c2ccccn2)[nH]c1=O -1.07%
CC(CC(=O)C1C(C)C=CCC1(C)C)NNC(N)=O (stereo not drawn) 0.06%
COC(=O)c1cc(NC(=O)c2cc(C(C)(C)C)nn2Cc2cccc(C)c2)ccc1N1CCOCC1 4.17%
O=C1NC[C@@H](c2ccccc2)OC(=O)[C@H](Cc2ccc(F)cc2)CC/C=C/C[C@H]1CC(=O)N(CCO)Cc1ccccc1 7.53%
CN(C)C(CNC(=O)c1cccc(C#N)c1)c1ccco1 (stereo not drawn) 0.76%
Cc1ccc(C)c(NC(CC(=O)c2ccccc2)C(=O)OCC(=O)c2cccs2)c1 (stereo not drawn) -0.53%
COc1ccc(OC)c(S(=O)(=O)Nc2c(C)nn(C)c2C)c1 -0.88%
Cc1ccc(NC(=O)CCCNC(=O)c2ccc(Cl)cc2)cc1S(=O)(=O)N1CCOCC1 -7.04%
CCCS(=O)(=O)NC(=O)C1(C)CCCN(C(=O)c2cc(C)on2)C1 (stereo not drawn) 10.6%
Cc1csc(CN(C)C(=O)CC2C(=O)NCCN2CC(C)(C)C)n1 (stereo not drawn) 4.33%
O=C(COC(=O)/C=C/c1cn(-c2ccccc2)nc1-c1cccnc1)Nc1ccc(Cl)cc1Cl 11.1%
CCCCCCCC(=O)OC(CN1CCCCCC1)CN1CCCC1=O (stereo not drawn) 3.62%
Cc1ccc(OCC(=O)Nc2ccc(N3CCN(C(=O)c4ccco4)CC3)cc2)c(C)c1 12.1%
CCOC(=O)N1CCN(C(=O)C2CCN(S(C)(=O)=O)CC2)CC1 3.32%
CC[C@@H]1Cc2cc(O)ccc2C2=C1c1ccc(O)cc1C[C@H]2CC 10.4%
Cc1ccnc(NC(=O)c2ccc(Cl)c([N+](=O)[O-])c2)c1 23.3%
Cc1cc(=O)n2nc(N3CCCC(C(=O)N4CCN(C)CC4)C3)sc2n1 (stereo not drawn) 0.44%
CCOC(=O)C1=CN(Cc2ccc(Br)cc2)S(=O)(=O)NC1C (stereo not drawn) 1.79%
O=C(CCCOc1ccccc1)NCc1ccco1 2.67%
COCC(C)NC(=O)c1ccc(-n2nc(C(F)(F)F)cc2-c2cccs2)cc1 (stereo not drawn) 11.7%
Cc1oc2cc(Br)c(O)c(Br)c2c1C(=O)c1ccccc1 0.99%
Cc1cc(C)c2nc(-c3cccnc3)cc(C(=O)Nc3ccc(S(=O)(=O)Nc4onc(C)c4C)cc3)c2c1 19.9%
CCCCn1nc(C(=O)N2CCc3ccccc32)c2ccccc2c1=O 9.32%
O=C(CCNC(=O)c1ccc([N+](=O)[O-])cc1)Nc1ccccc1N1CCOCC1 17.3%
Cc1csc(/N=C/N(C)C)c1C#N 1.05%
Cc1ccccc1-n1nnnc1SCCCC(=O)c1ccc(F)cc1 0.07%
COc1ccc(CCNC(=O)COC(=O)c2ncc(Cl)c(Cl)c2Cl)cc1OC 14.8%
CCOc1ncccc1C(=O)NCCc1ccc(OC)cc1 -0.79%
CN(CC(=O)NNC(=O)CNC(=O)c1ccccc1Cl)S(=O)(=O)c1ccc(Cl)cc1 2.86%
O=C(Nc1cc(C(F)(F)F)ccc1Cl)c1cc2nc3c(c(C(F)(F)F)n2n1)CCCC3 2.12%
O=C(Nc1nn(Cc2ccccc2F)cc1Br)c1cccs1 11.3%
COc1ccc(/C=C/C(=O)c2c(O)cc(OC)cc2OC)cc1 -19.9%
CCCS(=O)(=O)NC(=O)C1(C)CCCN(C(=O)c2ccnc(Cl)c2)C1 (stereo not drawn) -1.37%
O=C(CN1C(=O)NC2(CCCC2)C1=O)Nc1cc(C(F)(F)F)ccc1N1CCOCC1 2.08%
COc1ccc2c(c1)c1nc3n(c(=O)c1n2CC(=O)Nc1ccccc1)CCS3 -10.3%
COC(=O)COc1ccc(C2NC(=O)NC(C)=C2C(=O)NCc2ccccc2)cc1OC (stereo not drawn) 21.9%
Cc1ccc(C)c(S(=O)(=O)N2CCCOC2CNC(=O)C(=O)NC2CCCCC2)c1 (stereo not drawn) 4.1%
O=C(NCc1ccccc1)C1=C[C@@H](c2ccccc2)C[C@@H](OCCCCO)O1 -12.3%
CCO[C@H]1OC(C(=O)Nc2ccccc2)=C[C@@H](C2CC2)[C@@H]1CCCO 8.5%
COc1cc(C(=O)N2CCOC23CCN(Cc2ccccc2)CC3)cc(OC)c1OC 0.19%
CC(C(=O)O)n1cnc2sc3c(c2c1=O)CCCC3 (stereo not drawn) -7.65%
CCOC(=O)N1CCN(C(=O)c2ccccc2N(Cc2ccccc2)S(=O)(=O)c2ccc(OC)cc2)CC1 -11%
CCOC(=O)C(CC)Sc1ncnc2c1nnn2-c1ccc(F)cc1 (stereo not drawn) 9.91%
O=C(CN1CCCSc2ccccc21)N1CCN(S(=O)(=O)c2ccccc2)CC1 5.29%
FC(F)Oc1ccccc1NC(=S)Nc1cccc(Cl)c1Cl 0.43%

inhibition, active:
Cc1c(CCC(=O)O)c(=O)oc2cc(OCc3ccc(Br)cc3)ccc12 29.8%
Cc1ccc(NC(=O)C(C)OC(=O)Cc2c[nH]c3ccccc23)cc1S(=O)(=O)N1CCOCC1 (stereo not drawn) 28.7%
CC1(C)C(c2cccs2)=[N+]([O-])C2(CCCCC2=O)N1O (stereo not drawn) 29.8%
O=S(=O)(NCc1ccco1)c1cnc(Cl)c(Cl)c1 44.9%
COc1ccc(-c2n[nH]c(C)c2-c2ccccc2OC)c(O)c1 29.1%
COc1ccc2sc(-c3ccc(S(C)(=O)=O)cc3)c(-c3ccc(C(N)=O)cc3)c2c1 35.3%
COc1ccc(C(C)C)cc1S(=O)(=O)Nc1ncn[nH]1 32.9%
CC1(C)Cc2ccccc2-c2[nH]c(=S)[nH]c(=O)c21 31.3%
Cc1ccccc1-c1n[nH]c(=S)n1/N=C/c1ccc(-c2ccccc2Br)o1 28.7%
CCOC(=O)c1c(NC(=O)CCl)sc(C(=O)N(CC)CC)c1C 32.6%
Cc1nc2ccccc2c(=O)n1NC(=O)c1ccc(Cl)c([N+](=O)[O-])c1 49%
CCOC(=O)CSc1nc(N2CCOCC2)c2c(c1C#N)CC(C(C)C)OC2 (stereo not drawn) 28.7%
O=C(Nc1ccccc1Cl)/C(Cl)=C(\Cl)S(=O)c1ccccc1 (stereo not drawn) 34.9%
CN(CC(=O)NCCc1ccccn1)S(=O)(=O)c1ccc(Cl)cc1 30.3%
CC(=O)N1CCN(S(=O)(=O)c2c(F)cc(F)c(Cl)c2F)CC1 32.7%
Cc1ccc(NC(=O)COC(=O)CNC(=O)c2ccc(Cl)cc2Cl)cc1S(=O)(=O)N1CCOCC1 31.4%
CC(=O)Nc1ccc(Sc2ccccc2C(=O)N2CCCC2)cn1 32%
Cc1cccc(OCC(O)Cn2c(N3CCCCC3)nc3c2c(=O)[nH]c(=O)n3C)c1 (stereo not drawn) 32.4%
